Measurements taken from ChEMBL document CHEMBL4765291, “Design, synthesis and biological evaluation of novel 3,4-dihydro-2(1H)-quinolinone derivatives as potential chitin synthase inhibitors and antifungal agents” (Eur J Med Chem, 2020).
Converted amounts (≈) assume the structure as drawn.

Experiments:
Candida tropicalis = assay: Inhibition of Candida tropicalis ATCC 750 chitin synthase at 300 ug/ml using UDP-GlcNAc as substrate relative to control; settings: dose 300.0 µg/ml
Outline: (§1)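 Chitin synthase prepared from C. tropicalis ATCC 750 by low- and high-speed centrifugation. DMSO stocks (10 mg/mL) diluted in 50 mM Tris-HCl pH 7.5; test concentrations 300–9.375 µg/mL. Chitin synthesized in WGA-coated wells, bound with WGA-HRP, washed, developed with TMB/H2O2, stopped with 2 M H2SO4, OD read. Duplicate; polyoxin B positive control.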

[1] = Inhibition of Candida tropicalis ATCC 750 chitin synthase using UDP-GlcNAc as substrate; outline: as §1
Candida albicans [2] = assay: Antifungal activity against Candida albicans ATCC 90023 incubated for 48 hrs by two-fold broth dilution analysis; type: functional
Outline: (§2)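 Stock solutions in DMSO, diluted to 0.25–512 µg/mL; two-fold serial broth dilution in 96-well plates. Fungi grown on modified Sabouraud chloramphenicol agar (1% peptone, 2% glucose, […]). Incubated 48 h at 37 °C, then MIC (µg/mL) recorded. Fluconazole and polyoxin B as positive controls; each group tested in triplicate.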

Cryptococcus neoformans = assay: Antifungal activity against Cryptococcus neoformans ATCC 32719 incubated for 48 hrs by two-fold broth dilution analysis; type: functional; outline: as §2
Aspergillus flavus = assay: Antifungal activity against Aspergillus flavus ATCC 16870 incubated for 48 hrs by two-fold broth dilution analysis; type: functional; outline: as §2
Staphylococcus aureus [3] = assay: Antibacterial activity against methicillin-resistant Staphylococcus aureus N. 315; type: functional
Outline: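 Two-fold serial broth dilution in 96-well plates per national clinical standard; beef extract peptone medium (1% peptone, 0.3% beef extract, 0.5% NaCl, […]). Compounds from DMSO stock diluted to test concentrations; incubation 18–24 h. MIC recorded; each group tested independently in triplicate.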

Candida albicans [4] = assay: Antifungal activity against Candida albicans ATCC 76615 incubated for 48 hrs by two-fold broth dilution analysis; type: functional; outline: as §2
Aspergillus fumigatus = assay: Antifungal activity against Aspergillus fumigatus GIMCC 3.19 incubated for 48 hrs by two-fold broth dilution analysis; type: functional; outline: as §2
Staphylococcus aureus [5] = assay: Antibacterial activity against Staphylococcus aureus ATCC 25923; type: functional
Outline: (§3)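 Two-fold serial broth dilution in 96-well plates following National Committee standards; compounds tested at different concentrations. Medium: beef extract peptone (1% peptone, 0.3% beef extract, 0.5% NaCl). Incubation 18–24 h. MIC recorded; streptomycin and norfloxacin as control drugs; each group tested in triplicate.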

Bacillus subtilis = assay: Antibacterial activity against Bacillus subtilis ATCC 6633; type: functional; outline: as §3
Pseudomonas aeruginosa = assay: Antibacterial activity against Pseudomonas aeruginosa ATCC 9027; type: functional; outline: as §3
Proteus vulgaris = assay: Antibacterial activity against Bacillus proteus ATCC 8427; type: functional; outline: as §3
Escherichia coli = assay: Antibacterial activity against Escherichia coli JM 109

Row | SMILES | inhibition (Candida tropicalis) [%] | IC50 [1] [µM] | MIC (Candida albicans [2]) [µg/mL] | MIC (Cryptococcus neoformans) [µg/mL] | MIC (Aspergillus flavus) [µg/mL] | MIC (Staphylococcus aureus [3]) [µg/mL] | MIC (Candida albicans [4]) [µg/mL] | MIC (Aspergillus fumigatus) [µg/mL] | MIC (Staphylococcus aureus [5]) [µg/mL] | MIC (Bacillus subtilis) [µg/mL] | MIC (Pseudomonas aeruginosa) [µg/mL] | MIC (Proteus vulgaris) [µg/mL] | MIC (Escherichia coli) [µg/mL]
1 | O=C(/C=C/C(=O)NC1Cc2ccccc2NC1=O)Nc1ccc(F)c(F)c1 (stereo unspecified) | 66.5 | 340 | 2 (≈ 5.39 µM) | 16 (≈ 43.1 µM) | 8 (≈ 21.5 µM) | 512 (≈ 1380 µM) | 4 (≈ 10.8 µM) | 8 (≈ 21.5 µM) | 256 (≈ 689 µM) | 512 (≈ 1380 µM) | 512 (≈ 1380 µM) | 512 (≈ 1380 µM) | 512 (≈ 1380 µM)
2 | O=C(/C=C/C(=O)NC1Cc2ccccc2NC1=O)Nc1ccc(Br)cc1 (stereo unspecified) | 40.3 | – | 2 (≈ 4.83 µM) | 16 (≈ 38.6 µM) | 4 (≈ 9.66 µM) | 256 (≈ 618 µM) | 2 (≈ 4.83 µM) | 4 (≈ 9.66 µM) | 128 (≈ 309 µM) | 512 (≈ 1240 µM) | 512 (≈ 1240 µM) | 512 (≈ 1240 µM) | 512 (≈ 1240 µM)
3 | Cc1ccccc1NC(=O)/C=C/C(=O)NC1Cc2ccccc2NC1=O (stereo unspecified) | 67.3 | 380 | 2 (≈ 5.72 µM) | 16 (≈ 45.8 µM) | 4 (≈ 11.4 µM) | 256 (≈ 733 µM) | 1 (≈ 2.86 µM) | 4 (≈ 11.4 µM) | 128 (≈ 366 µM) | 512 (≈ 1470 µM) | 512 (≈ 1470 µM) | 256 (≈ 733 µM) | 256 (≈ 733 µM)
4 | O=C(/C=C/C(=O)NC1Cc2ccccc2NC1=O)Nc1ccccc1 (stereo unspecified) | 35.7 | – | 2 (≈ 5.96 µM) | 4 (≈ 11.9 µM) | 4 (≈ 11.9 µM) | 256 (≈ 763 µM) | 4 (≈ 11.9 µM) | 4 (≈ 11.9 µM) | 256 (≈ 763 µM) | 256 (≈ 763 µM) | 256 (≈ 763 µM) | 256 (≈ 763 µM) | 512 (≈ 1530 µM)
5 | O=C(/C=C/C(=O)NC1Cc2ccccc2NC1=O)Nc1cccc2ccccc12 (stereo unspecified) | 27.8 | – | 2 (≈ 5.19 µM) | 4 (≈ 10.4 µM) | 8 (≈ 20.8 µM) | 256 (≈ 664 µM) | 2 (≈ 5.19 µM) | 4 (≈ 10.4 µM) | 256 (≈ 664 µM) | 256 (≈ 664 µM) | 256 (≈ 664 µM) | 256 (≈ 664 µM) | 512 (≈ 1330 µM)
6 | O=C(/C=C/C(=O)NC1Cc2ccccc2NC1=O)Nc1ccc(Cl)cc1 (stereo unspecified) | 50.5 | – | 2 (≈ 5.41 µM) | 4 (≈ 10.8 µM) | 4 (≈ 10.8 µM) | 512 (≈ 1380 µM) | 4 (≈ 10.8 µM) | 8 (≈ 21.6 µM) | 128 (≈ 346 µM) | 256 (≈ 692 µM) | 512 (≈ 1380 µM) | 512 (≈ 1380 µM) | 256 (≈ 692 µM)
7 | O=C(/C=C/C(=O)NC1Cc2ccccc2NC1=O)Nc1cccc(Br)c1 (stereo unspecified) | 45.2 | – | 1 (≈ 2.41 µM) | 32 (≈ 77.2 µM) | 4 (≈ 9.66 µM) | 512 (≈ 1240 µM) | 2 (≈ 4.83 µM) | 4 (≈ 9.66 µM) | 128 (≈ 309 µM) | 256 (≈ 618 µM) | 256 (≈ 618 µM) | 256 (≈ 618 µM) | 256 (≈ 618 µM)
8 | O=C(/C=C/C(=O)NC1Cc2ccccc2NC1=O)Nc1ccc(F)cc1 (stereo unspecified) | 51.2 | 340 | 2 (≈ 5.66 µM) | 8 (≈ 22.6 µM) | 8 (≈ 22.6 µM) | 512 (≈ 1450 µM) | 2 (≈ 5.66 µM) | 4 (≈ 11.3 µM) | 128 (≈ 362 µM) | 512 (≈ 1450 µM) | 256 (≈ 724 µM) | 256 (≈ 724 µM) | 256 (≈ 724 µM)
9 | OC(Cn1cncn1)(Cn1cncn1)c1ccc(F)cc1F [FLUCONAZOLE] | – | – | 1 (≈ 3.27 µM) | 2 (≈ 6.53 µM) | 2 (≈ 6.53 µM) | – | 1 (≈ 3.27 µM) | 2 (≈ 6.53 µM) | – | – | – | – | –
10 | Cc1cc(C)cc(NC(=O)/C=C/C(=O)NC2Cc3ccccc3NC2=O)c1 (stereo unspecified) | 71.5 | 190 | 2 (≈ 5.5 µM) | 16 (≈ 44 µM) | 1 (≈ 2.75 µM) | 512 (≈ 1410 µM) | 4 (≈ 11 µM) | 2 (≈ 5.5 µM) | 128 (≈ 352 µM) | 256 (≈ 704 µM) | 256 (≈ 704 µM) | 512 (≈ 1410 µM) | 256 (≈ 704 µM)
11 | O=C(/C=C/C(=O)NC1Cc2ccccc2NC1=O)Nc1ccccc1Cl (stereo unspecified) | 46.7 | – | 2 (≈ 5.41 µM) | 16 (≈ 43.3 µM) | 8 (≈ 21.6 µM) | 512 (≈ 1380 µM) | 4 (≈ 10.8 µM) | 8 (≈ 21.6 µM) | 128 (≈ 346 µM) | 512 (≈ 1380 µM) | 256 (≈ 692 µM) | 512 (≈ 1380 µM) | 256 (≈ 692 µM)
12 | COc1ccc(NC(=O)/C=C/C(=O)NC2Cc3ccccc3NC2=O)cc1 (stereo unspecified) | 74.6 | 210 | 1 (≈ 2.74 µM) | 16 (≈ 43.8 µM) | 2 (≈ 5.47 µM) | 256 (≈ 701 µM) | 2 (≈ 5.47 µM) | 4 (≈ 10.9 µM) | 128 (≈ 350 µM) | 256 (≈ 701 µM) | 512 (≈ 1400 µM) | 256 (≈ 701 µM) | 512 (≈ 1400 µM)
13 | NC(=O)OC[C@H](O)[C@@H](O)[C@H](N)C(=O)N[C@H](C(=O)O)[C@H]1O[C@@H](n2cc(CO)c(=O)[nH]c2=O)[C@H](O)[C@@H]1O [POLYOXIN B] | 87.5 | 90 | 4 (≈ 7.88 µM) | 4 (≈ 7.88 µM) | 4 (≈ 7.88 µM) | – | 2 (≈ 3.94 µM) | 2 (≈ 3.94 µM) | – | – | – | – | –
14 | O=C(/C=C/C(=O)NC1Cc2ccccc2NC1=O)Nc1ccccc1F (stereo unspecified) | 48.9 | – | 4 (≈ 11.3 µM) | 16 (≈ 45.3 µM) | 8 (≈ 22.6 µM) | 512 (≈ 1450 µM) | 8 (≈ 22.6 µM) | 1 (≈ 2.83 µM) | 256 (≈ 724 µM) | 256 (≈ 724 µM) | 512 (≈ 1450 µM) | 512 (≈ 1450 µM) | 512 (≈ 1450 µM)
15 | O=C(/C=C/C(=O)NC1Cc2ccccc2NC1=O)Nc1ccccc1[N+](=O)[O-] (stereo unspecified) | 53.3 | 320 | 2 (≈ 5.26 µM) | 4 (≈ 10.5 µM) | 4 (≈ 10.5 µM) | 256 (≈ 673 µM) | 4 (≈ 10.5 µM) | 8 (≈ 21 µM) | 128 (≈ 337 µM) | 256 (≈ 673 µM) | 256 (≈ 673 µM) | 256 (≈ 673 µM) | 256 (≈ 673 µM)
16 | O=C(/C=C/C(=O)NC1Cc2ccccc2NC1=O)Nc1cccc([N+](=O)[O-])c1 (stereo unspecified) | 49.3 | – | 2 (≈ 5.26 µM) | 4 (≈ 10.5 µM) | 4 (≈ 10.5 µM) | 256 (≈ 673 µM) | 4 (≈ 10.5 µM) | 8 (≈ 21 µM) | 128 (≈ 337 µM) | 256 (≈ 673 µM) | 512 (≈ 1350 µM) | 256 (≈ 673 µM) | 128 (≈ 337 µM)
17 | Cc1ccc(NC(=O)/C=C/C(=O)NC2Cc3ccccc3NC2=O)cc1 (stereo unspecified) | 58.7 | 260 | 2 (≈ 5.72 µM) | 16 (≈ 45.8 µM) | 4 (≈ 11.4 µM) | 256 (≈ 733 µM) | 4 (≈ 11.4 µM) | 4 (≈ 11.4 µM) | 128 (≈ 366 µM) | 512 (≈ 1470 µM) | 512 (≈ 1470 µM) | 256 (≈ 733 µM) | 256 (≈ 733 µM)
18 | CN[C@@H]1[C@H](O[C@H]2[C@H](O[C@H]3[C@H](O)[C@@H](O)[C@H](N=C(N)N)[C@@H](O)[C@@H]3N=C(N)N)O[C@@H](C)[C@]2(O)C=O)O[C@@H](CO)[C@H](O)[C@H]1O [STREPTOMYCIN] | – | – | – | – | – | 16 (≈ 27.5 µM) | – | – | 32 (≈ 55 µM) | 8 (≈ 13.8 µM) | 8 (≈ 13.8 µM) | 16 (≈ 27.5 µM) | 32 (≈ 55 µM)
19 | O=C(/C=C/C(=O)NC1Cc2ccccc2NC1=O)Nc1ccc([N+](=O)[O-])cc1 (stereo unspecified) | 65.2 | 350 | 2 (≈ 5.26 µM) | 8 (≈ 21 µM) | 2 (≈ 5.26 µM) | 256 (≈ 673 µM) | 8 (≈ 21 µM) | 4 (≈ 10.5 µM) | 128 (≈ 337 µM) | 256 (≈ 673 µM) | 512 (≈ 1350 µM) | 256 (≈ 673 µM) | 256 (≈ 673 µM)
20 | CCn1cc(C(=O)O)c(=O)c2cc(F)c(N3CCNCC3)cc21 [NORFLOXACIN] | – | – | – | – | – | 4 (≈ 12.5 µM) | – | – | 2 (≈ 6.26 µM) | 4 (≈ 12.5 µM) | 8 (≈ 25.1 µM) | 2 (≈ 6.26 µM) | 8 (≈ 25.1 µM)
21 | O=C(/C=C/C(=O)NC1Cc2ccccc2NC1=O)Nc1ccccc1Br (stereo unspecified) | 39.9 | – | 2 (≈ 4.83 µM) | 32 (≈ 77.2 µM) | 2 (≈ 4.83 µM) | 256 (≈ 618 µM) | 4 (≈ 9.66 µM) | 8 (≈ 19.3 µM) | 128 (≈ 309 µM) | 512 (≈ 1240 µM) | 512 (≈ 1240 µM) | 512 (≈ 1240 µM) | 512 (≈ 1240 µM)
